Screening results deposited in PubChem BioAssay by several laboratories.
Sampled rows, rich in hits. Any-hit rate of the full collection: about 6.5%.
PostGolgi yeast: phenotypic screen on post-Golgi transport, primary screen; post-Golgi transport phenotypic cell assay; inhibition, % at 10 µM; 98,000 tested, 0.9% active; AID 739, 2007;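 further: yeast cells grown in 1536-well plates; yeast grown about 18 h at 30C before absorbance read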
E coli WT exp: growth inhibitors of wild-type E. coli, primary screen, strain BW25113, expanded library, OD600. OD600 absorbance. growth inhibition, % at 100 µM. 98,000 tested, 0.15% active. AID 710, 2007;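 active means growth inhibition above about 50% at one test dose, limit read from the data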;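 further: growth measured after 20 h incubation at 37 °C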
PostGolgi ctrl: growth inhibition of yeast control strain, primary screen, counter-screen for post-Golgi transport modulator project. efflux-deficient yeast background strain, growth absorbance A615, 16 h. inhibition, % at 10 µM. 98,000 tested, 5% active. AID 738, 2007
PTK2B oligo ant: antagonists of Pyk2 self-association, primary screen, Q293 cells, FERM NanoBiT luminescence, HTS | AID 1347419, 2020 | stronger effect = lower value | 99,000 tested, 0.83% active | z-score (the deposit names both 25 µM and 10 µM);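 active means Z-score of -3 or lower, scaled per plate to the spread of control and sample wells; inactive means z-score above -3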;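 further: negative z-score means lost luminescence so less FERM oligomerization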
Target sequence (Q14289 whole entry, looked up): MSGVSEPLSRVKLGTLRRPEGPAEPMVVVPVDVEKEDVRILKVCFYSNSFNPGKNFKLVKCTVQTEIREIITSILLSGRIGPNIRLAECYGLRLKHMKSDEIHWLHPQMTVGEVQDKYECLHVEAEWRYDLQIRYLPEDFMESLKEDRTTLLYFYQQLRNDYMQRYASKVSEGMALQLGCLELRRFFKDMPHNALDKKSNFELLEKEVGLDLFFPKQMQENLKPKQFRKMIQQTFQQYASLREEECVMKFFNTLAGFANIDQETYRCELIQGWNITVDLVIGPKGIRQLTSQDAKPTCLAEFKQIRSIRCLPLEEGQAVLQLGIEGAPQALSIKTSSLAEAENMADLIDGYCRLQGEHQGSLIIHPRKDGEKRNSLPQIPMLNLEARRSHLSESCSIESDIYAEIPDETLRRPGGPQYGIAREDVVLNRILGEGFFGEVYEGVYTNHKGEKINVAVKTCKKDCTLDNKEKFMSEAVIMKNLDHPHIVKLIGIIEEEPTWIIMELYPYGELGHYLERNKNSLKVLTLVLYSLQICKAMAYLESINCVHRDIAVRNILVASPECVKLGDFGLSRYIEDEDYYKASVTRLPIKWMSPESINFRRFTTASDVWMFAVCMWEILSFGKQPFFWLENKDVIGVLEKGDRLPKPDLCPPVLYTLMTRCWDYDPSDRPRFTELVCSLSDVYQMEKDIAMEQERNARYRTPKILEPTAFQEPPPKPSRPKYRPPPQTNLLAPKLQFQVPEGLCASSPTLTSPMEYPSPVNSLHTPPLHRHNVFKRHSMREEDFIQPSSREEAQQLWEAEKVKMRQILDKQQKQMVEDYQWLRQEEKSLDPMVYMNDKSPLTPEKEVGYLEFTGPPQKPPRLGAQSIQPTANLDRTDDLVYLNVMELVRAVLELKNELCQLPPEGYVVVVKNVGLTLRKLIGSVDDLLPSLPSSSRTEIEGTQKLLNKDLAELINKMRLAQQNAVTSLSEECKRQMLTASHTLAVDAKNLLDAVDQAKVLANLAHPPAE
Candida biofilm: clotrimazole potentiators killing Candida biofilms, primary screen, with clotrimazole, Alamar Blue; C. albicans biofilm + clotrimazole; inhibition, % at 6 µM; 85,000 tested, 0.14% active;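 active means inhibition above 20%; inactive means inhibition below 20%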;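 further: preformed 24 hr biofilms exposed to compound for 48 hr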
tolC growth inh: growth inhibitors of E. coli tolC mutant, primary screen, strain BW25113 ΔtolC::kan, 384-well; AID 573, 2007; OD615; growth inhibition, % at 10 µM (by protocol); 65,000 tested, 2.2% active;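 active means growth inhibition at or above a cutoff equal to the mean over every tested compound plus 3 SD, cut at about 60% in these data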;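 further: growth measured after 20 h incubation at 37 °C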
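Test system: tolC-deleted E. coli BW25113; medium: LB with kanamycin 50 µg/mL; compound: single-point testing at 10 µM; incubation: 20 h compound exposure of bacteria at 37 °C; signal: OD at 615 nm; evaluation: growth inhibition in percent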
Numbers stand for hits; . = inactive; / = no result given. Unless noted, no stated cut-off is given here; in the data, active means inhibition above about 30%; inactive means the rest.

SMILES	PostGolgi yeast	E coli WT exp	PostGolgi ctrl	PTK2B oligo ant	Candida biofilm	tolC growth inh
O=C(OCc1cc(Cl)ccc1OC(F)F)c1cc(S(=O)(=O)O)ccc1O	.	.	.	/	.	.
COc1ccccc1-c1cc(C(F)(F)F)nc(N2CCN(c3ccccc3)CC2)n1	.	.	.	.	.	.
Oc1ccccc1-c1cc(-c2ccc3c(c2)OCCO3)n[nH]1	.	.	.	.	.	99
Cc1ccc(C(c2ccc(C)o2)c2cccc([N+](=O)[O-])c2O)o1	.	.	.	.	.	/
CCOC(=O)CC(Nc1nc(N2CCOCC2)nc(N2CCOCC2)n1)c1ccccc1Cl (stereo not drawn)	.	.	.	.	.	.
COc1cccc(OCc2cc(/C=N/NC(=O)c3ccn[nH]3)ccc2OC)c1	.	.	33	.	/	/
CCc1nc2ccccc2c(=O)n1NC(=O)c1c(O)c2cccc3c2n(c1=O)CCC3	.	.	.	.	.	64
COCCn1c(-c2ccccc2)nc2ccccc21	/	/	/	.	/	/
Cc1ccc(-c2nnn(CC(=O)N(Cc3cccs3)C(C(=O)NC(C)(C)C)c3ccco3)n2)o1 (stereo not drawn)	.	.	.	.	.	69
CCOC(=O)N1CCN(c2ncnc3c2oc2nc(CC(C)C)c4c(c23)CCC4)CC1	/	/	/	/	/	.
CC(C)(C)c1ccc(CSc2nnc(-c3ccccn3)n2Cc2ccco2)cc1	.	.	.	.	/	/
COC(=O)c1ccc(COC(=O)c2ccc(N(C)C)cc2)cc1	.	.	.	.	.	.
O=C(COC(=O)CCC(=O)c1cccs1)Nc1ccc(S(=O)(=O)N2CCOCC2)cc1	.	.	41	.	.	.
O=C(CC1Sc2ncnn2C1=O)Nc1ccc(Br)cc1 (stereo not drawn)	.	.	.	/	.	.
CC1CN(C)C(c2ccccc2)C(C)C12NC(=O)NC2=O (stereo not drawn)	.	.	.	.	.	/
CC(=O)Nc1ccc(S(=O)(=O)n2nc(C)cc2C)cc1	.	.	.	.	.	.
O=C(CCc1ccccc1)Nc1nc2n(n1)C(c1ccc(Cl)cc1)CC(=O)N2 (stereo not drawn)	.	.	46	.	.	/
Cc1cc2cc(C)c3nnc(SCC(=O)N4CCCc5ccccc54)n3c2cc1C	.	.	30.2	/	/	/
FC(F)(F)c1cc(-c2ccccc2)nc(NCc2cccnc2)n1	.	.	34.0	-3.4	.	/
CC1=C(C(=O)OC2CCCCCCC2)C(c2cccc(O)c2)NC(=O)N1 (stereo not drawn)	.	.	.	.	.	65
CN(CCO)c1nc(N)c2c(N)nc3c(c2c1C#N)CC(=O)N3C1CCCC1	.	.	.	/	.	/
CCn1c(SCC(=O)Nc2cc(C)on2)nc2c(c1=O)SC(C)C2 (stereo not drawn)	.	.	.	.	.	.
Cc1ccc(NC(=O)NNc2cccc(Cl)n2)cc1	.	.	.	.	/	/
Clc1ccc(C(c2nnnn2C2CCCC2)N2CCN(Cc3ccncc3)CC2)cc1 (stereo not drawn)	.	.	.	.	/	.
Cc1cc(OCC(=O)N2CCc3ccccc3C2)c2c(-c3ccccc3)cc(=O)oc2c1	.	.	51	.	.	/
SMILES	PostGolgi yeast	E coli WT exp	PostGolgi ctrl	PTK2B oligo ant	Candida biofilm	tolC growth inh
S=c1[nH]nc(Cc2cccc3ccccc23)n1-c1ccccc1	.	.	.	.	.	/
O=C(CCCc1ccccc1)N1CCc2ccccc21	.	.	.	.	.	.
COC(=O)C1CC(O)CN1C(=O)c1ccco1 (stereo not drawn)	.	.	34	.	/	/
O=C(c1ccc(Cl)c(F)c1F)N1CCOCC1	.	.	.	.	.	/
COc1ccccc1-n1c(SCC(=O)N2CCCCC2)nnc1-c1ccccc1O	.	.	.	.	.	.
Cc1cn(C(=O)C(C)N2C(=O)c3ccccc3C2=O)c(C)n1 (stereo not drawn)	.	.	.	.	.	/
Cc1ccc(-c2nnc3sc(CCc4ccccc4)nn23)cc1	.	.	30.2	.	.	67.1
COc1ccc(Cl)cc1N1CCN(CCNC(=O)Nc2ccccc2C)CC1	.	.	.	.	.	63
Cc1cccc(Cn2c(=O)c3c(nc4n3CCCN4Cc3ccccc3)n(C)c2=O)c1	.	.	42	.	.	74
O=C(CCCOc1ccc(Cl)cc1Cl)N1CCN(c2ccccn2)CC1	.	.	52	.	.	73
Cn1c(=O)n(C/C=C/c2ccccc2)c(=O)c2c1nc1n2CCCN1Cc1ccccc1	.	.	32	.	.	.
Clc1cccc(-c2cc3nc4c(c(NCc5ccco5)n3n2)CCCC4)c1	.	.	55	.	/	/
N#CC1=C2SCCN2C(=O)C(C#N)C12CCCCC2 (stereo not drawn)	.	.	.	.	.	.
Cn1nc(-c2ccccc2F)c2cc(C(=O)Nc3ccc4c(c3)OCCO4)sc21	.	.	51.5	.	.	/
CN(C)c1ccc(C(=O)OCc2ccccc2)cc1	.	.	.	.	43	/
CCC(=O)N1CCN(c2ccc(Cl)cc2NC(=O)c2ccc(N3CCCC3)c([N+](=O)[O-])c2)CC1	.	.	.	.	/	/
CC(C)(C)N1C(=O)Cc2c1nc(N)c1c(N)nc(N3CCCCC3CO)c(C#N)c21 (stereo not drawn)	.	.	.	.	.	80.1
CCOC(=O)c1ccc(-n2nc(C(F)(F)F)c3c(C)cc(=O)oc32)cc1	/	/	/	/	.	/
N#Cc1c(-c2cccc(F)c2)cc(-c2ccccc2)nc1Br	.	.	.	.	/	/
CCOc1cc(-c2cc(-c3ccc(C)cc3)nc(N)c2C#N)ccc1O	.	.	.	-3.77	.	/
CCOC(=O)c1cc2c(N)c(C(=O)c3cc(C#N)c(SC)nc3C)sc2nc1C	.	.	.	.	.	.
CCn1cc(C(=O)NCc2ccccn2)c(=O)c2cc(F)c(N3CCN(C)CC3)cc21	.	100	.	.	.	.
Cc1cc(C)cc(NC(=O)CSc2nc3c(c(=O)n2C)SC(C)C3)c1 (stereo not drawn)	.	.	.	/	.	.
Cc1csc(SCC(=O)Nc2nc(-c3ccccc3)cs2)n1	.	.	.	.	.	91.1
COc1cc(/C=c2\s/c(=C(/C#N)C(=O)N3CCCC3)n(-c3ccccc3)c2=O)ccc1O	.	.	.	-3	.	.
SMILES	PostGolgi yeast	E coli WT exp	PostGolgi ctrl	PTK2B oligo ant	Candida biofilm	tolC growth inh
Cc1ccc(C)c(C(=O)NCCN(C)C)c1	.	.	.	.	.	.
CCn1c(SCC(=O)Nc2nc3ccc(C)cc3s2)nc2c(c1=O)SC(C)C2 (stereo not drawn)	.	.	84	-3.6	.	.
CC1=C(C(=O)OCc2ccc3c(c2)OCO3)C(c2ccccc2OCc2ccccc2)NC(=O)N1 (stereo not drawn)	.	.	.	-3.2	.	/
Cc1cccc(N2CCN(C(=O)c3cc4n(n3)C(C(F)(F)F)CC(c3ccco3)N4)CC2)c1C (stereo not drawn)	.	.	.	.	/	74
COc1cc(-c2nnc3sc(-c4ccncc4)nn23)cc(OC)c1OC	/	/	/	/	.	.
Cc1ccc(C(=O)n2cnnc2N)cc1	.	.	.	.	.	/
